Measurements: PMC2151622 (The Journal of General Physiology, 2007)
Changes are numbered by the printed parent chain. Where two headings read alike, the source gives them in different places.

How the values were obtained:
Format in all cases: cell-based, rabbit
D444E-EAAC1 = target: T1, D444E-EAAC1 (Oryctolagus cuniculus, UniProt P31597, D444E); test: Blockade of sodium-dependent transient currents
T1 sequence (P31597 1-524 D444E): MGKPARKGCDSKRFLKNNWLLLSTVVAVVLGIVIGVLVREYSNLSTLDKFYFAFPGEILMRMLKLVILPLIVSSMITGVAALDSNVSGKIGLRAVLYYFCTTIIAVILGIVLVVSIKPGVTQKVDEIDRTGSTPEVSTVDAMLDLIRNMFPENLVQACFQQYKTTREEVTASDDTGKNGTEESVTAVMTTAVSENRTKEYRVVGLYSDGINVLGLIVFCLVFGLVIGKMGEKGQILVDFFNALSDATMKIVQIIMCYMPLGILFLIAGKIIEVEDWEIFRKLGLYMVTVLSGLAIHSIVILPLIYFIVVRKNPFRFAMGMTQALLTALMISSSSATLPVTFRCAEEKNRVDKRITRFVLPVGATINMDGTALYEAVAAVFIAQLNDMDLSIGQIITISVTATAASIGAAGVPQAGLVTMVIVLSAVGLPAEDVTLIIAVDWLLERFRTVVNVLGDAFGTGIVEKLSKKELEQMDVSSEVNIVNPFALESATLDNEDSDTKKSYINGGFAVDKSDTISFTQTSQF
Summary of the method: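 Oocytes expressing the mutant were voltage clamped in ND96 (pH 7.5, HEPES) and stepped from −25 mV. Transients are buffer current minus buffer-plus-compound current. Charge is the sum of current–time integrals at −100 and +80 mV, normalised to 1 mM L-aspartate or 15 mM succinate, and fitted to a generalized Hill equation. Decay constants come from a first-order exponential fit; mean ± SEM of 3–10 oocytes.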

D444S-EAAC1 = target: T2, D444S-EAAC1 (Oryctolagus cuniculus, UniProt P31597, D444S); test: Blockade of sodium-dependent transient currents; settings: for Decay time of transient currents blocked: at −100 mV
T2 sequence (P31597 1-524 D444S): T1 sequence (P31597 1-524 D444E) with E444S
Summary of the method: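 Oocytes expressing the mutant were clamped in sodium ND96 and given 250-ms pulses from −25 mV to −100…+40 mV, with and without compound; TBOA was added to a stopped bath. Isolated transients (without minus with compound) were integrated at −100 and +40 mV and summed. Charge was normalised to 10 mM of each compound and Hill-fitted; 4–6 oocytes. Decay came from an exponential fit; 3–10 oocytes.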

WT-EAAC1 = target: T3, WT-EAAC1 (Oryctolagus cuniculus, UniProt P31597); settings: NaSCN-based buffer
T3 sequence (P31597 1-524): T1 sequence (P31597 1-524 D444E) with E444D
Summary of the method: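 Two-electrode voltage clamp of oocytes in buffer with all NaCl replaced by NaSCN, grounded through a 2% agarose/2 M KCl bridge. Compounds were 2 mM; TBOA (10 μM) was added to a stopped bath. Steps from −25 mV to −100…+40 mV. Net steady-state current (with minus without) was normalised to the L-aspartate current at +40 mV; mean ± SEM of 3 oocytes (L-aspartate n = 6).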

D444C-EAAC1 = target: T4, D444C-EAAC1 (Oryctolagus cuniculus, UniProt P31597, D444C); test: Blockade of sodium-dependent transient currents; settings: for Decay time of transient currents blocked: at −100 mV
T4 sequence (P31597 1-524 D444C): T1 sequence (P31597 1-524 D444E) with E444C
Summary of the method: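 Steps from −25 mV to −100…+40 mV. Transients taken as current without minus current with compound. Charge is the sum of integrals at −100 and +40 mV, normalised to 10 mM of the same compound. IC50 from a generalized Hill fit; decay from a first-order exponential; 3–10 oocytes.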

D444N mutant EAAC1 = target: T5, D444N mutant EAAC1 (Oryctolagus cuniculus, UniProt P31597, D444N); test: Blockade of transient currents
T5 sequence (P31597 1-524 D444N): T1 sequence (P31597 1-524 D444E) with E444N

T448A mutant EAAC1 = target: T6, T448A mutant EAAC1 (Oryctolagus cuniculus, UniProt P31597, T448A); test: Uptake of D-[3H]-aspartate in Xenopus laevis oocytes expressing T448A; settings: 20 min in ND96
T6 sequence (P31597 1-524 T448A): T1 sequence (P31597 1-524 D444E) with E444D, T448A

D444C mutant EAAC1 = target: T7, D444C mutant EAAC1 (Oryctolagus cuniculus, UniProt P31597, D444C); settings: 10 min
T7 sequence (P31597 1-524 D444C): T1 sequence (P31597 1-524 D444E) with E444C

Structure (SMILES): N[C@H](C(=O)O)[C@H](OCc1ccccc1)C(=O)O (racemic) [TBOA, DL-threo-β-benzyloxyaspartate]
- Decay time of transient currents blocked (D444E-EAAC1; 10 μM D,L-TBOA, at +80 mV): 5.6 ± 1.2 ms
- IC50 (D444E-EAAC1; read-out: IC50 for substrates/blockers of charge movements, Xenopus oocytes, mean ± SEM): 1.8 ± 0.4 µM
- Decay time of transient currents blocked (D444S-EAAC1; D444S, 160 μM D,L-TBOA): 6 ± 0.6 ms
- IC50 (D444S-EAAC1; read-out: IC50 for substrates/blockers of charge movements, D444S, Xenopus oocytes, mean ± SEM): 31 ± 8 µM
- Effect on the anion conductance (WT-EAAC1; 10 μM D,L-TBOA): decreased
- Decay time of transient currents blocked (D444C-EAAC1; D444C, 10 μM D,L-TBOA): 4.8 ± 0.3 ms
- IC50 (D444C-EAAC1; read-out: IC50 for substrates/blockers of charge movements, D444C, Xenopus oocytes, mean ± SEM): 1.9 ± 0.2 µM

Structure (SMILES): N[C@@H](CCC(=O)O)C(=O)O [L-Glutamate, L-glutamate]
- IC50 (D444E-EAAC1; IC50 for substrates/blockers of charge movements, Xenopus oocytes, mean ± SEM): 24.4 ± 2.2 µM
- IC50 (D444S-EAAC1): 1220 ± 160 µM
- Decay time of transient currents blocked (D444S-EAAC1; D444S, 10 mM compound): 11.0 ± 1.2 ms
- IC50 (D444N mutant EAAC1): 718 ± 217 µM
- IC50 (D444C-EAAC1): 29 ± 3 µM
- Decay time of transient currents blocked (D444C-EAAC1; D444C, 10 mM compound): 17.7 ± 1 ms

Structure (SMILES): N[C@H](CC(=O)O)C(=O)O [D-Aspartate, D-aspartate]
- IC50 (D444S-EAAC1): 1370 ± 360 µM
- Decay time of transient currents blocked (D444S-EAAC1; D444S, 10 mM compound): 12.8 ± 0.6 ms
- IC50 (D444C-EAAC1): 8 ± 1 µM
- Decay time of transient currents blocked (D444C-EAAC1; D444C, 10 mM compound): 18.4 ± 1 ms

Structure (SMILES): NCCCC(=O)O [GABA]
- Inhibition of the transient currents (D444S-EAAC1; D444S, 5 mM, sodium 96 mM): unable to inhibit
- Effect on the anion conductance (WT-EAAC1; 2 mM): not seen

Structure (SMILES): [3H]C(C(=O)O)C([3H])(N)C(=O)O [D-[^3H]-aspartate, D-[2,3-^3H]-aspartic acid]
- Uptake of D-[3H]-aspartate relative to WT (T448A mutant EAAC1): ~20%
- D-[3H]-aspartate uptake relative to WT-EAAC1 (D444C mutant EAAC1): ~5%

Structure (SMILES): O=C(O)CCCC(=O)O [Glutarate, glutarate]
- Inhibition of transient currents of similar size as succinate (D444S-EAAC1; D444S, 2 mM, unpublished data): capable of inhibiting
- IC50 (D444C-EAAC1): 260 ± 40 µM
